Source: ChEMBL document CHEMBL1125042, “Hypolipidemic activity of rifamycin derivatives” (J Med Chem, 1990)
In brackets after ≈: the same amount, converted by molar mass.

How the values were obtained:
Rattus norvegicus [1] = assay: Hypolipidemic activity was determined by measuring the % serum HDL in hypercholesterolemic RICO rat at a dose of 30 mg/kg; format: functional, organism-based; set-up: dose 30 mg/kg
Outline: (§1)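 Genetically hypercholesterolemic RICO rats (Tif:RAI,f,SPF) were dosed orally for 7 days. Sera were collected after a 16 h fast and pooled in pairs. LDL (1.006–1.040 g/cm³) and HDL infranatant were separated by ultracentrifugation. Cholesterol and triglycerides were measured enzymatically. Results are % change versus vehicle control, mean ± SEM of four pools.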

Rattus norvegicus [2] = assay: Hypolipidemic activity was determined by measuring the % serum triglycerides in hypercholesterolemic RICO rat at a dose of 3 mg/kg; format: functional, organism-based; set-up: dose 3 mg/kg; outline: as §1
Rattus norvegicus [3] = assay: Hypolipidemic activity was determined by measuring the % serum cholesterol in hypercholesterolemic RICO rat at a dose of 3 mg/kg; format: functional, organism-based; set-up: dose 3 mg/kg; outline: as §1
Rattus norvegicus [4] = assay: Hypolipidemic activity was determined by measuring the % serum HDL in hypercholesterolemic RICO rat at a dose of 10 mg/kg; format: functional, organism-based; set-up: dose 10 mg/kg; outline: as §1
Rattus norvegicus [5] = assay: Hypolipidemic activity was determined by measuring the % serum HDL-cholesterol in normal rat at the specified dose of 10 mg/kg; format: functional, organism-based; set-up: dose 10 mg/kg
Outline: (§2)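 Male Wistar rats (200–230 g, n=8 per group) were given oral doses in PEG 400 and fasted 16 h before being killed under pentothal. Paired sera were pooled with 0.05% EDTA and 0.01% thimerosal, and LDL/HDL were separated by ultracentrifugation. Cholesterol was measured enzymatically. Results are % versus vehicle control, mean ± SEM of four serum pools, Student's t test.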

Rattus norvegicus [6] = assay: Hypolipidemic activity was determined by measuring the % serum LDL-cholesterol in hypercholesterolemic RICO rat at a dose of 30 mg/kg; format: functional, organism-based; set-up: dose 30 mg/kg; outline: as §1
Rattus norvegicus [7] = assay: Hypolipidemic activity was determined by measuring the % serum cholesterol in normal rat at a dose of 3 mg/kg; format: functional, organism-based; set-up: dose 3 mg/kg
Outline: (§3)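 Normal male Wistar rats (200–230 g), eight per group, were dosed orally in PEG 400 once daily for 7 days. They were fasted 16 h and killed 24 h after the last dose. Serum from pairs was pooled and LDL/HDL fractions were ultracentrifuged. Cholesterol and triglycerides were measured enzymatically. Results are % versus vehicle control, mean ± SEM of four pools, Student's t test.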

Rattus norvegicus [8] = assay: Tested for hypolipidemic activity in male rats, cholesterol was determined in serum at 10 mg/kg; format: functional
Outline: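 Groups of eight male Wistar rats (200–230 g) dosed orally in PEG 400, either daily for 7 days (killed 24 h after the last dose) or for 4 days with a second dose on day 4 (killed 16 h later). Fasted 16 h. Paired sera pooled, lipoproteins separated by ultracentrifugation (1.006 and 1.040 g/cm³), HDL taken as the infranatant. Cholesterol measured enzymatically; % vs vehicle, mean ± SEM of four pools.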

Rattus norvegicus [9] = assay: Hypolipidemic activity was determined in male rats, and low-density lipoprotein level was determined at 10 mg/kg; format: functional
Outline: (§4)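 Male Wistar rats (200–230 g), eight per group, were dosed orally in PEG 400 at 8 a.m. for 4 days, plus a second dose at 4 p.m. on day 4. Rats were fasted 16 h and killed 16 h after the last dose. Sera from pairs of rats were pooled. LDL (up to 1.040 g/cm³) was separated by ultracentrifugation and the HDL infranatant taken. Cholesterol was measured enzymatically. Results are % versus vehicle control, mean ± SEM of four pools, Student's t test.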

Staphylococcus aureus = assay: Antibacterial activity against Staphylococcus aureus 10B; format: functional
Outline: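 Agar dilution on DST agar with 2-fold drug dilutions. Inoculum of 10⁴ viable S. aureus 10B was taken from liquid-nitrogen stock, thawed 30 min and not subcultured. It was applied by multipoint replicator and incubated overnight at 37 °C. MIC is the lowest concentration inhibiting growth relative to control cultures.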

Rattus norvegicus [10] = assay: Hypolipidemic activity was determined by measuring the % serum triglycerides in normal rat at a dose of 30 mg/kg; format: functional, organism-based; set-up: dose 30 mg/kg; outline: as §3
Rattus norvegicus [11] = assay: Hypolipidemic activity was determined by measuring the % serum cholesterol in hypercholesterolemic RICO rat at a dose of 30 mg/kg; format: functional, organism-based; set-up: dose 30 mg/kg; outline: as §1
Rattus norvegicus [12] = assay: Hypolipidemic activity was determined by measuring the % serum cholesterol in normal rat at a dose of 30 mg/kg; format: functional, organism-based; set-up: dose 30 mg/kg; outline: as §3
Rattus norvegicus [13] = assay: Hypolipidemic activity was determined by measuring the % serum triglycerides in normal rat at a dose of 1 mg/kg; format: functional, organism-based; set-up: dose 1 mg/kg; outline: as §3
Rattus norvegicus [14] = assay: Hypolipidemic activity was determined by measuring the % serum cholesterol in normal rat at a dose of 10 mg/kg; format: functional, organism-based; set-up: dose 10 mg/kg; outline: as §3
Rattus norvegicus [15] = assay: Hypolipidemic activity was determined by measuring the % serum triglycerides in hypercholesterolemic RICO rat at a dose of 30 mg/kg; format: functional, organism-based; set-up: dose 30 mg/kg; outline: as §1
Rattus norvegicus [16] = assay: Hypolipidemic activity was determined in male rats, and high-density lipoprotein level was determined at 10 mg/kg; format: functional; outline: as §4
Rattus norvegicus [17] = assay: Hypolipidemic activity was determined by measuring the % serum LDL in normal rat at a dose of 30 mg/kg; format: functional, organism-based; set-up: dose 30 mg/kg; outline: as §3
Rattus norvegicus [18] = assay: Hypolipidemic activity was determined by measuring the % serum HDL in normal rat at a dose of 3 mg/kg; format: functional, organism-based; set-up: dose 3 mg/kg; outline: as §3
Rattus norvegicus [19] = assay: Hypolipidemic activity was determined by measuring the % serum LDL-cholesterol in normal rat at the specified dose of 30 mg/kg; format: functional, organism-based; set-up: dose 30 mg/kg; outline: as §2
Rattus norvegicus [20] = assay: Hypolipidemic activity was determined by measuring the % serum LDL-cholesterol in hypercholesterolemic RICO rat at a dose of 3 mg/kg; format: functional, organism-based; set-up: dose 3 mg/kg; outline: as §1
Rattus norvegicus [21] = assay: Hypolipidemic activity was determined by measuring the % serum LDL-cholesterol in normal rat at the specified dose of 10 mg/kg; format: functional, organism-based; set-up: dose 10 mg/kg; outline: as §2
Rattus norvegicus [22] = assay: Hypolipidemic activity was determined by measuring the % serum LDL in normal rat at a dose of 1 mg/kg; format: functional, organism-based; set-up: dose 1 mg/kg; outline: as §3
[23] = Inhibitory activity against RNA polymerase was determined; set-up: species or system Escherichia coli
Outline: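 E. coli DNA-dependent RNA polymerase inhibition measured in vitro on ether-extracted, permeabilized E. coli cells.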

Rattus norvegicus [24] = assay: Hypolipidemic activity was determined by measuring the % serum HDL in normal rat at a dose of 30 mg/kg; format: functional, organism-based; set-up: dose 30 mg/kg; outline: as §3
Rattus norvegicus [25] = assay: Hypolipidemic activity was determined by measuring the % serum cholesterol in hypercholesterolemic RICO rat at a dose of 10 mg/kg; format: functional, organism-based; set-up: dose 10 mg/kg; outline: as §1
Rattus norvegicus [26] = assay: Hypolipidemic activity was determined by measuring the % serum cholesterol in rat at the specified dose of 30 mg/kg; format: functional, organism-based; set-up: dose 30 mg/kg; outline: as §2
Rattus norvegicus [27] = assay: Hypolipidemic activity was determined by measuring the % serum HDL in hypercholesterolemic RICO rat at a dose of 3 mg/kg; format: functional, organism-based; set-up: dose 3 mg/kg; outline: as §1
Rattus norvegicus [28] = assay: Hypolipidemic activity was determined by measuring the % serum LDL-cholesterol in hypercholesterolemic RICO rat at a dose of 10 mg/kg; format: functional, organism-based; set-up: dose 10 mg/kg; outline: as §1
Rattus norvegicus [29] = assay: Hypolipidemic activity was determined by measuring the % serum HDL in normal rat at a dose of 1 mg/kg; format: functional, organism-based; set-up: dose 1 mg/kg; outline: as §3
Rattus norvegicus [30] = assay: Hypolipidemic activity was determined by measuring the % serum triglycerides in normal rat at a dose of 3 mg/kg; format: functional, organism-based; set-up: dose 3 mg/kg; outline: as §3
Rattus norvegicus [31] = assay: Hypolipidemic activity was determined by measuring the % serum LDL in normal rat at a dose of 3 mg/kg; format: functional, organism-based; set-up: dose 3 mg/kg; outline: as §3
Rattus norvegicus [32] = assay: Hypolipidemic activity was determined by measuring the % serum LDL in normal rat at a dose of 10 mg/kg; format: functional, organism-based; set-up: dose 10 mg/kg; outline: as §3
Rattus norvegicus [33] = assay: Hypolipidemic activity was determined by measuring the % serum HDL in normal rat at a dose of 10 mg/kg; format: functional, organism-based; set-up: dose 10 mg/kg; outline: as §3
Rattus norvegicus [34] = assay: Hypolipidemic activity was determined by measuring the % serum cholesterol in normal rat at a dose of 1 mg/kg; format: functional, organism-based; set-up: dose 1 mg/kg; outline: as §3
Rattus norvegicus [35] = assay: Hypolipidemic activity was determined by measuring the % serum HDL-cholesterol in normal rat at the specified dose of 30 mg/kg; format: functional, organism-based; set-up: dose 30 mg/kg; outline: as §2
Rattus norvegicus [36] = assay: Hypolipidemic activity was determined by measuring the % serum triglycerides in normal rat at a dose of 10 mg/kg; format: functional, organism-based; set-up: dose 10 mg/kg; outline: as §3
Rattus norvegicus [37] = assay: Hypolipidemic activity was determined by measuring the % serum triglycerides in hypercholesterolemic RICO rat at a dose of 10 mg/kg; format: functional, organism-based; set-up: dose 10 mg/kg; outline: as §1
Rattus norvegicus [38] = assay: Hypolipidemic activity was determined by measuring the % serum cholesterol in rat at the specified dose of 10 mg/kg; format: functional, organism-based; set-up: dose 10 mg/kg; outline: as §2

Q: For `COC1/C=C/OC2(C)Oc3c(C)c(OC(=O)C(C)(C)C)c4c(c3C2=O)C(=O)C(N2CCN(Cc3c(C)cc(C)cc3C)CC2)=C(C4=O)N(C(=O)C(C)(C)C)C(=O)/C(C)=C\C=C\C(C)C(O)C(C)C(O)C(C)C(OC(C)=O)C1C` (centres undefined), which Serum HDL-cholesterol (Rattus norvegicus [1]) is on record?
A: Its Serum HDL-cholesterol is -45%.

Q: What about the Serum triglyceride (Rattus norvegicus [2]) of the same molecule?
A: The Serum triglyceride was -11%.

Q: And the Serum cholesterol (Rattus norvegicus [3])?
A: The Serum cholesterol was -12%.

Q: And the Serum HDL-cholesterol (Rattus norvegicus [4])?
A: Its Serum HDL-cholesterol is -24%.

Q: And the Serum HDL-cholesterol (Rattus norvegicus [5])?
A: Its Serum HDL-cholesterol is -11%.

Q: And the Serum LDL-cholesterol (Rattus norvegicus [6])?
A: Its Serum LDL-cholesterol is -69%.

Q: And the Serum cholesterol (Rattus norvegicus [7])?
A: The Serum cholesterol was -4%.

Q: What about the Activity (Rattus norvegicus [8]) of the same molecule?
A: Its Activity is -30%.

Q: And the Activity (Rattus norvegicus [9])?
A: The Activity was -55%.

Q: What about the MIC (Staphylococcus aureus) of the same molecule?
A: Its MIC is 64 µg/mL (≈ 59.2 µM).

Q: And the Serum triglyceride (Rattus norvegicus [10])?
A: The Serum triglyceride was -22%.

Q: What about the Serum cholesterol (Rattus norvegicus [11]) of the same molecule?
A: The Serum cholesterol was -50%.

Q: What about the Serum cholesterol (Rattus norvegicus [12]) of the same molecule?
A: The Serum cholesterol was -27%.

Q: And the Serum triglyceride (Rattus norvegicus [13])?
A: The Serum triglyceride was 14%.

Q: And the Serum cholesterol (Rattus norvegicus [14])?
A: The Serum cholesterol was -19%.

Q: And the Serum triglyceride (Rattus norvegicus [15])?
A: The Serum triglyceride was -47%.

Q: What about the Activity (Rattus norvegicus [16]) of the same molecule?
A: The Activity was -33%.

Q: What about the Serum LDL-cholesterol (Rattus norvegicus [17]) of the same molecule?
A: The Serum LDL-cholesterol was -51%.

Q: And the Serum HDL-cholesterol (Rattus norvegicus [18])?
A: Its Serum HDL-cholesterol is -4%.

Q: What about the Serum LDL-cholesterol (Rattus norvegicus [19]) of the same molecule?
A: The Serum LDL-cholesterol was -68%.

Q: What about the Serum LDL-cholesterol (Rattus norvegicus [20]) of the same molecule?
A: The Serum LDL-cholesterol was -35%.

Q: What about the Serum LDL-cholesterol (Rattus norvegicus [21]) of the same molecule?
A: The Serum LDL-cholesterol was -26%.

Q: And the Serum LDL-cholesterol (Rattus norvegicus [22])?
A: The Serum LDL-cholesterol was -8%.

Q: And the IC50 [23]?
A: The IC50 was greater than 100 µg/mL.

Q: And the Serum HDL-cholesterol (Rattus norvegicus [24])?
A: The Serum HDL-cholesterol was -34%.

Q: And the Serum cholesterol (Rattus norvegicus [25])?
A: The Serum cholesterol was -29%.

Q: And the Serum cholesterol (Rattus norvegicus [26])?
A: The Serum cholesterol was -33%.

Q: And the Serum HDL-cholesterol (Rattus norvegicus [27])?
A: Its Serum HDL-cholesterol is -6%.

Q: And the Serum LDL-cholesterol (Rattus norvegicus [28])?
A: The Serum LDL-cholesterol was -53%.

Q: And the Serum HDL-cholesterol (Rattus norvegicus [29])?
A: Its Serum HDL-cholesterol is 0%.

Q: And the Serum triglyceride (Rattus norvegicus [30])?
A: The Serum triglyceride was 14%.

Q: What about the Serum LDL-cholesterol (Rattus norvegicus [31]) of the same molecule?
A: Its Serum LDL-cholesterol is -34%.

Q: And the Serum LDL-cholesterol (Rattus norvegicus [32])?
A: Its Serum LDL-cholesterol is -56%.

Q: What about the Serum HDL-cholesterol (Rattus norvegicus [33]) of the same molecule?
A: Its Serum HDL-cholesterol is -21%.

Q: What about the Serum cholesterol (Rattus norvegicus [34]) of the same molecule?
A: The Serum cholesterol was -5%.

Q: What about the Serum HDL-cholesterol (Rattus norvegicus [35]) of the same molecule?
A: Its Serum HDL-cholesterol is -27%.

Q: And the Serum triglyceride (Rattus norvegicus [36])?
A: The Serum triglyceride was -17%.

Q: What about the Serum triglyceride (Rattus norvegicus [37]) of the same molecule?
A: The Serum triglyceride was -32%.

Q: What about the Serum cholesterol (Rattus norvegicus [38]) of the same molecule?
A: The Serum cholesterol was -16%.
